Measurements from ChEMBL document CHEMBL1142586, “Bisnortriterpenes from Salacia madagascariensis” (J Nat Prod, 2005).
Converted amounts (≈) assume the structure as drawn.

What was measured:
[1] = system: Plasmodium falciparum; experiment: Antiplasmodial activity against Plasmodium falciparum W2; format: functional, organism-based
[2] = system: Staphylococcus aureus; experiment: Antimicrobial activity against methicillin-resistant Staphylococcus aureus by NCCLS method; format: functional, organism-based
[3] = system: Mycobacterium intracellulare; experiment: Antimicrobial activity against Mycobacterium intracellular by alamar blue test; format: functional, organism-based
[4] = Selectivity index, ratio of IC50 for african green monkey VERO cells to IC50 for Leishmania donovani; format: toxicity, cell-based; settings: read-out: Selectivity Index
In short: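 The index was calculated as the VERO cell IC50 divided by the mean IC50 against L. donovani from the two tests.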

[5] = system: Plasmodium falciparum; experiment: Antiplasmodial activity against Plasmodium falciparum D6; format: functional, organism-based
[6] = system: Vero; experiment: Cytotoxicity against african green monkey Vero cells; format: cell-based; settings: Chlorocebus sabaeus
[7] = system: Staphylococcus aureus; experiment: Antimicrobial activity against Staphylococcus aureus by NCCLS method; format: functional, organism-based
[8] = Selectivity index, ratio of IC50 for african green monkey (Cercopithecus aethiops) Vero cells to IC50 for Plasmodium falciparum W2; format: toxicity, cell-based; settings: read-out: Selectivity Index
In short: (§1)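 The index was calculated as the VERO (monkey kidney cell line) IC50 divided by the IC50 against the respective P. falciparum clone.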

[9] = Selectivity index, ratio of IC50 for african green monkey (Cercopithecus aethiops) Vero cells to IC50 for Plasmodium falciparum D6; format: toxicity, cell-based; settings: read-out: Selectivity Index; in short: as §1
[10] = system: Leishmania donovani; experiment: Antileishmanial activity against Leishmania donovani promastigotes after 48 hrs by alamar blue assay; format: functional, organism-based
In short: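 IC50 (µg/mL) was determined in two separate tests against Leishmania donovani, and the mean of the tests was reported. IC90 was also determined.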

[11] = system: Leishmania mexicana; experiment: Antileishmanial activity against Leishmania mexicana; format: functional, organism-based

Q: For `CC1=C(O)C(=O)C=C2C1=CC=C1[C@@]2(C)CC[C@@]2(C)[C@@H]3C[C@@H](CO)CC[C@]3(C)CC[C@]12C`, which IC50 [1] is on record?
A: 0.068 µg/mL (≈ 0.161 µM)

Q: And the IC50 [2]?
A: 0.7 µg/mL (≈ 1.66 µM)

Q: And the IC50 [3]?
A: 15 µg/mL (≈ 35.5 µM)

Q: And the selectivity ratio [4]?
A: 31

Q: What about the IC50 [5] of the same compound?
A: 0.068 µg/mL (≈ 0.161 µM)

Q: And the IC50 [6]?
A: 2.1 µg/mL (≈ 4.97 µM)

Q: And the IC50 [7]?
A: 0.65 µg/mL (≈ 1.54 µM)

Q: What about the selectivity ratio [8] of the same compound?
A: 31

Q: What about the selectivity ratio [9] of the same compound?
A: 31

Q: And the IC50 [10]?
A: 0.027 µg/mL (≈ 0.0639 µM)

Q: What about the IC90 [10] of the same compound?
A: 0.057 µg/mL (≈ 0.135 µM)

Q: Which selectivity ratio [4] does the source give for `C[C@@H]1[C@H](O)[C@@H](C)/C=C/C=C/C=C/C=C/C=C/C=C/C=C/[C@H](O[C@@H]2O[C@H](C)[C@@H](O)[C@H](N)[C@@H]2O)C[C@@H]2O[C@](O)(C[C@@H](O)C[C@@H](O)[C@H](O)CC[C@@H](O)C[C@@H](O)CC(=O)O[C@H]1C)C[C@H](O)[C@H]2C(=O)O` [AMPHOTERICIN B] here?
A: 59

Q: What about the IC50 [6] of the same compound?
A: 6.5 µg/mL (≈ 7.03 µM)

Q: And the IC50 [10]?
A: 0.11 µg/mL (≈ 0.119 µM)

Q: What about the IC90 [10] of the same compound?
A: 0.23 µg/mL (≈ 0.249 µM)

Q: With `C[C@@H]1CC[C@H]2[C@@H](C)C(=O)O[C@@H]3O[C@@]4(C)CC[C@@H]1[C@]32OO4` [ARTEMISININ] as the compound, how does the IC50 [1] read?
A: 0.0018 µg/mL (≈ 0.00638 µM)

Q: Which IC50 [1] does the source give for `C=C1CC[C@]2(C)CC[C@]3(C)C4=CC=C5C(=CC(=O)C(O)=C5C)[C@]4(C)CC[C@@]3(C)[C@@H]2C1` [ISOIGUESTERIN] here?
A: 0.17 µg/mL (≈ 0.42 µM)

Q: And the IC50 [2]?
A: 0.85 µg/mL (≈ 2.1 µM)

Q: And the IC50 [3]?
A: 4.5 µg/mL (≈ 11.1 µM)

Q: What about the selectivity ratio [4] of the same compound?
A: 50

Q: And the IC50 [5]?
A: 0.2 µg/mL (≈ 0.494 µM)

Q: What about the IC50 [6] of the same compound?
A: 1.6 µg/mL (≈ 3.95 µM)

Q: And the IC50 [7]?
A: 0.85 µg/mL (≈ 2.1 µM)

Q: And the selectivity ratio [8]?
A: 3.9

Q: And the IC50 [11]?
A: 0.035 µg/mL (≈ 0.0865 µM)

Q: What about the selectivity ratio [9] of the same compound?
A: 3.4

Q: What about the IC50 [10] of the same compound?
A: 0.032 µg/mL (≈ 0.0791 µM)

Q: What about the IC90 [10] of the same compound?
A: 0.055 µg/mL (≈ 0.136 µM)
